What all share (test): Microdilution broth MIC/MBC
What all share (conditions): synthesized identified peptides
(In general: In broth dilution the organism is exposed to a series of concentrations in liquid medium.)

One test deals with B. cereus DMST 5040. The format is cell-based, Bacillus cereus. In outline: (§1)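 Broth microdilution per CLSI guideline, modified. Strains grown 18 h on tryptic soy agar, adjusted to 0.5 McFarland, then diluted in 0.85% NaCl to about 5 × 10^5 CFU/mL final. Suspension mixed with test compound in microplate wells and incubated 37°C, 18 h. Growth inhibition read at 600 nm. Positive control: 20 µg/mL kanamycin. Experiments done 3 times.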

The next test concerns S. Typhimurium TISTR 292. Type of test: cell-based, Salmonella typhimurium. In outline: as §1
For the next test, the system named is E. coli TISTR 780. Type of test: cell-based. In outline:
as §1

In the next test the test system is S. aureus ATCC 29213. Type of test: cell-based, Staphylococcus aureus. In outline:
as §1

Ends that are not written are not given here.

A word on the MIC: it is the lowest concentration that inhibits growth of the organism. Take VTLKVPGVTL [VTLKVPGVTL]: the MIC in the test with B. cereus DMST 5040, with S. Typhimurium TISTR 292, against E. coli TISTR 780 and against S. aureus ATCC 29213 was more than 4 mM throughout.

Regarding HAAHTTGLGGPF [HAAHTTGLGGPF], the MIC with B. cereus DMST 5040, against S. Typhimurium TISTR 292, in the test on E. coli TISTR 780 and in the test with S. aureus ATCC 29213 was more than 4 mM each time.

As to KVLPLPFGGRSPGGGA [KVLPLPFGGRSPGGGA], the MIC against B. cereus DMST 5040, with S. Typhimurium TISTR 292, with E. coli TISTR 780 and against S. aureus ATCC 29213 was more than 4 mM in each case.

Regarding KGGDLGLFEPTL [KGGDLGLFEPTL], the MIC in the test on B. cereus DMST 5040 was 2 mM; against S. Typhimurium TISTR 292, 2 mM; in the test on E. coli TISTR 780, more than 4 mM; against S. aureus ATCC 29213 it was 2 mM.

For the sequence CASALLGA [CASALLGA], the MIC against B. cereus DMST 5040 was 4 mM; against S. Typhimurium TISTR 292, 4 mM; in the test with E. coli TISTR 780, more than 4 mM; with S. aureus ATCC 29213, 4 mM.

Source of the values: article PMC10172704 (Poultry Science, 2023).
